In experiment [1] the target is Glutamate NMDA receptor; GRIN1/GRIN2A (Homo sapiens, UniProt Q05586+Q12879). Briefly: Antagonist activity at recombinant NR1/NR2A receptor expressed in Xenopus laevis oocytes. In kind it is functional, cell-based, Oocyte. The essentials: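 Two-electrode voltage clamp of oocytes injected with NR1 plus NR2A cRNA at 1:5 (0.1–4 ng NR1 plus 0.5–20 ng NR2), held at -70 mV. Receptors activated by superfused glycine and glutamate (10 µM). IC50 from concentration–inhibition curves over five or six concentrations; means ± SEM of four oocytes.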

The target in experiment [2] is Glutamate NMDA receptor; GRIN1/GRIN2B (Homo sapiens, UniProt Q05586+Q13224). Briefly: Antagonist activity at recombinant NR1/NR2B receptor expressed in Xenopus laevis oocytes. In kind it is functional, cell-based, Oocyte. An outline of the steps:
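Xenopus oocytes injected with NR1 plus NR2B cRNAs at 1:5 (0.1–4 ng NR1 plus 0.5–20 ng NR2). Two-electrode voltage clamp at −70 mV. Receptors activated by superfused glycine and glutamate (10 µM). IC50 from concentration–inhibition curves using five or six concentrations. Means ± SEM of four oocytes.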

The subject of the next experiment is FM3A. Briefly: Cytotoxicity in mouse FM3A cells after 48 hrs. In kind it is functional, cell-based. An outline of the steps: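 FM3A cells (1 × 10⁴) cultured in ES medium with or without various compound concentrations at 37 °C for 48 h. Cells counted with 0.05% Trypan blue. IC50 as mean ± SD of triplicate determinations.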

Chain of Glutamate NMDA receptor; GRIN1/GRIN2B (Q13224 whole entry, other chains not shown, the tested form may be a part): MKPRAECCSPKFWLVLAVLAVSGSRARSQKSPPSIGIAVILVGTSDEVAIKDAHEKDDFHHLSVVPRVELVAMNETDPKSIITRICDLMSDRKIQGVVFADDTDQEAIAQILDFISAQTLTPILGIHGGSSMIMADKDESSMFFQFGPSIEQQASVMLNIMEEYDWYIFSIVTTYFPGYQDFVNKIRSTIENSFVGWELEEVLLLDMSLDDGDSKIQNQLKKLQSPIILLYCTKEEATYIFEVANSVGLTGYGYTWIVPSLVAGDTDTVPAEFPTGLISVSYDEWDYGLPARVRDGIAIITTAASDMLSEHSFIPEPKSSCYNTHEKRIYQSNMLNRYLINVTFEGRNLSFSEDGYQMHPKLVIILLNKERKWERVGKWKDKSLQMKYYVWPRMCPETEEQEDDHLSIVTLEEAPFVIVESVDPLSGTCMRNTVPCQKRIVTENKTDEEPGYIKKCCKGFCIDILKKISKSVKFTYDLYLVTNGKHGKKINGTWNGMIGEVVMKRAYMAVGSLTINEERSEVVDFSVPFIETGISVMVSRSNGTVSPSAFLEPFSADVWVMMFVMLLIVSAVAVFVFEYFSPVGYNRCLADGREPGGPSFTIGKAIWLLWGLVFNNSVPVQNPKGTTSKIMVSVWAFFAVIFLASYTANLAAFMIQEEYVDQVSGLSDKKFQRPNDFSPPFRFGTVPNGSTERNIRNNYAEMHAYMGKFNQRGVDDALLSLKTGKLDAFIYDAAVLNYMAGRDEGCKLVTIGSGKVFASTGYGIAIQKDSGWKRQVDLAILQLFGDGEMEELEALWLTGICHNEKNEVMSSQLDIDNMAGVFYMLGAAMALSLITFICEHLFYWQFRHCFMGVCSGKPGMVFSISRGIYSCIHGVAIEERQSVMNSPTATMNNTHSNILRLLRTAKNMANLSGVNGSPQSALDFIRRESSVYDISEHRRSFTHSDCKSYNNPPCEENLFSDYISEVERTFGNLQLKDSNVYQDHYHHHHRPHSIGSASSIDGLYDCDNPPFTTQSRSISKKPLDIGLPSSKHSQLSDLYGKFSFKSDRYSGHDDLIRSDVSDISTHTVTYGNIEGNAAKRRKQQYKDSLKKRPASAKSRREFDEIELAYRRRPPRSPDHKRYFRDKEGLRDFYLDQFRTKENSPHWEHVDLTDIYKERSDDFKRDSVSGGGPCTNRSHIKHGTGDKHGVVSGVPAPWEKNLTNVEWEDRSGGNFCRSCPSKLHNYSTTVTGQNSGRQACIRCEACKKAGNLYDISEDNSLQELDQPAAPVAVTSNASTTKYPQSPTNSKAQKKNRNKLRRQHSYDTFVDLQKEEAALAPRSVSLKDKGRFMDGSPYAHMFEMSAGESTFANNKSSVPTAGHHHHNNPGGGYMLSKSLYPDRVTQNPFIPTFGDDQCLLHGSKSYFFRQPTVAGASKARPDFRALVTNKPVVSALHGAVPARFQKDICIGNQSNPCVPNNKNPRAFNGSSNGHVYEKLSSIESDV
Chain of Glutamate NMDA receptor; GRIN1/GRIN2A (Q12879 whole entry, other chains not shown, the tested form may be a part): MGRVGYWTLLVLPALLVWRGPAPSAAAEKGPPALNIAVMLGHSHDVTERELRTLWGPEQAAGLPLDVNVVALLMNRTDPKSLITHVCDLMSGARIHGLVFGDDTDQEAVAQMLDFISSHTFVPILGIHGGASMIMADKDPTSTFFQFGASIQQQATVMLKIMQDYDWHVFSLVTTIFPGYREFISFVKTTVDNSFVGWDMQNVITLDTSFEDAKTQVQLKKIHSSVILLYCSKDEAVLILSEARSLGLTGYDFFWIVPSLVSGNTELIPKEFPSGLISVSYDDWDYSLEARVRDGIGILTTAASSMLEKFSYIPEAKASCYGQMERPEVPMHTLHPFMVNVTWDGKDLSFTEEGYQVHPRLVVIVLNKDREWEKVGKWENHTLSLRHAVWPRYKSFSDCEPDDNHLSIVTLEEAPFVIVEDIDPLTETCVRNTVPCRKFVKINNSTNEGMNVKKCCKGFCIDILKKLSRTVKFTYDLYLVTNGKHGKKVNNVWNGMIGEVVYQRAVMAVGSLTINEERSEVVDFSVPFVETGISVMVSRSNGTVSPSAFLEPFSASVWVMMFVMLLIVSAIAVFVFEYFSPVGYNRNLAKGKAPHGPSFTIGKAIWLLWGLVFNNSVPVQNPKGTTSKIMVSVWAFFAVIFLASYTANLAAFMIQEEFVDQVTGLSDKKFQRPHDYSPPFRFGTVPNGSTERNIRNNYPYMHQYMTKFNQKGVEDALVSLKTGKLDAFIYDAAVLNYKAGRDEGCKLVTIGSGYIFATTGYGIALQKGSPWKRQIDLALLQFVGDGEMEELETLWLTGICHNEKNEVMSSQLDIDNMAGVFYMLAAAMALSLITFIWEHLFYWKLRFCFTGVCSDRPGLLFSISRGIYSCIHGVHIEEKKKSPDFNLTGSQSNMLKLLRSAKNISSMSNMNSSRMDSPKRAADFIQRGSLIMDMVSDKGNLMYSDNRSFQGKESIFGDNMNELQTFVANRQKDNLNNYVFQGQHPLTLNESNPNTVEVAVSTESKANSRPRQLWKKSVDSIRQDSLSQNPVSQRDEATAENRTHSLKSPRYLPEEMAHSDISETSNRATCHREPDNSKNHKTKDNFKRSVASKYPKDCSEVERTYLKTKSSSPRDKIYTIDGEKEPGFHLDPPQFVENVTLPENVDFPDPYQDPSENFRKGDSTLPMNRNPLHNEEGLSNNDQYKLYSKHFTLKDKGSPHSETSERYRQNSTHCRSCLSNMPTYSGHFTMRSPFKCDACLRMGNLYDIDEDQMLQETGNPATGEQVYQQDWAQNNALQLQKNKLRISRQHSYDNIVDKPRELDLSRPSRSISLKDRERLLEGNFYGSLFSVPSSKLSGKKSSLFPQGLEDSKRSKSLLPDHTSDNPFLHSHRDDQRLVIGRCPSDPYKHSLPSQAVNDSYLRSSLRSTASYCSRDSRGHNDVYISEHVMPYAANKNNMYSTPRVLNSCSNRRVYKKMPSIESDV

For orientation: IC50 means the concentration at which inhibition is half-maximal. For `NCCCNCCCCNCCCNC(=O)c1ccc2c(c1)C(=O)c1ccccc1C2=O`, the IC50 stood at 392 nM in experiment [1], 491 nM in experiment [2] and 14900 nM with FM3A.

In the case of `NCCCCNCCCNCCCCNC(=O)N1c2ccccc2C=Cc2ccccc21`, the IC50 in experiment [1] was 198 nM; in experiment [2] it was 335 nM; in the experiment with FM3A it was 115000 nM.

As for `NCCCCNCCCCNCCCCNC(=O)N1c2ccccc2C=Cc2ccccc21`, the IC50 in experiment [2] worked out at 293 nM; in the experiment on FM3A, 132000 nM.

Take `NCCCNCCCCNCCCNC(=O)N1c2ccccc2CCc2ccccc21`: the IC50 in experiment [1] worked out at 958 nM; in experiment [2] it was 442 nM; in the experiment with FM3A it was 102000 nM.

Consider `NCCCCNCCCNCCCCNC(=O)N1c2ccccc2CCc2ccccc21`, for which the IC50 in experiment [1] was 117 nM; in experiment [2], 270 nM; in the experiment with FM3A it was 169000 nM.

Turning to `NCCCCNCCCCNCCCCNC(=O)N1c2ccccc2CCc2ccccc21`, the IC50 was determined as 142 nM in experiment [2] and 133000 nM in the experiment on FM3A.

As for `NCCCCNCCCNCCCCNC(=O)N1c2ccccc2Sc2ccccc21`, the IC50 in experiment [1] came to 78 nM; in experiment [2], 108 nM; with FM3A, 32500 nM.

Turning to `NCCCCNCCCCNCCCCNC(=O)N1c2ccccc2Sc2ccccc21`, the IC50 in experiment [1] was determined as 127 nM; in experiment [2], 108 nM; in the experiment with FM3A, 40400 nM.

For `NCCCNCCCCNCCCNC(=O)n1c2ccccc2c2ccccc21`, the IC50 in experiment [1] is 145 nM; in experiment [2], 83 nM; in the experiment on FM3A, 31300 nM.

Regarding `NCCCCNCCCCNCCCCNC(=O)n1c2ccccc2c2ccccc21`, the results for the IC50 (in experiment [1]; in experiment [2]; with FM3A) were 111 nM, 166 nM and 84200 nM, respectively.

On to `NCCCNCCCCNCCCNC(=O)N1c2ccccc2C=Cc2ccccc21`, for which the IC50 in experiment [1] was determined as 203 nM; in experiment [2], 199 nM; with FM3A, 97600 nM.

Turning to `NCCCNCCCCNCCCNC(=O)N1c2ccccc2Sc2ccccc21`, the IC50 was found to be 215 nM in experiment [1], 348 nM in experiment [2] and 57100 nM in the experiment on FM3A.

With `NCCCCNCCCNCCCCNC(=O)n1c2ccccc2c2ccccc21`, the IC50 in experiment [1] was found to be 211 nM; in experiment [2], 189 nM; in the experiment with FM3A, 42300 nM.

With `CC12CC3CC(C)(C1)CC(N)(C3)C2` [MEMANTINE], half-maximal inhibition in the experiment with FM3A (IC50) was put at 147000 nM.

The values are drawn from ChEMBL document CHEMBL1146243, “Design, synthesis, and biological evaluation of tricyclic heterocycle-tetraamine conjugates as potent NMDA channel blockers” (Bioorg Med Chem Lett, 2007).
